System: MS2 coat protein
Test: apparent Kd, MS2 coat protein; higher = weaker binding; RNA-MaP array; FMN 200 µM where present
How it was run: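 Apparent Kd: the median of filtered binding-curve fits from single clusters. Designs were transcribed on Illumina sequencing-chip clusters by stalled E. coli RNA polymerase and titrated with SNAP-549-labelled MS2 coat protein from 0.7 or 1.5 nM, doubling to 3 µM, in 100 mM Tris-HCl pH 7.5, 80 mM KCl, 4 mM MgCl2, BSA, DTT, yeast tRNA and Tween-20. Each series ran without and then with constant ligand, and green signal was normalised to red-channel RNA signal and control-cluster median Fmax.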

[1] = designed as: OFF switch for flavin mononucleotide, no ligand
[2] = ligand present: flavin mononucleotide, designed as: OFF switch for flavin mononucleotide
[3] = designed as: ON switch for flavin mononucleotide, no ligand
[4] = ligand present: flavin mononucleotide, designed as: ON switch for flavin mononucleotide

| Sequence | apparent Kd [1] | apparent Kd [2] | apparent Kd [3] | apparent Kd [4] |
| --- | --- | --- | --- | --- |
| UUAAAGGCAGGAUAUACAUUUUUUUUAUUAUCCUCAUUAUUACAUGAGGAUCACCCAUGUAGAAGGGCCAAAUU | 81.7 nM | 54.1 nM | – | – |
| CCUUUGUCAGGAUAUCAGUACAGGUCGAGUUUAGACCUGUUUGAGAAGGGACAUGAGGAUCACCCAUGUAAAAC | 125 nM | 161 nM | – | – |
| CUUUCGUGAGGAUAUGUGGCUUAAAUCGUGAGAUCGAGGCUACAGAAGGCACAUGAGGAUCACCCAUGUUCCUC | 36 nM | 569 nM | – | – |
| AAAGUUGGUAGGCCCUCGGAACAUGAGGAUCACCCAUGUAAGGAGGAUAUGCCCGGUACCCGCUGGCAGAAGGCCUUAUAAUAA | 10.5 nM | 61.6 nM | – | – |
| GGGUGGCGUAGAGGAUAUGUGGUACAUGAGGAUCACCCAUGUGCAUAUGAUGUUCAUGUUUAUGUAUAGAAGGCUACGUCGCUA | – | – | 26.1 nM | 36.4 nM |
| GCGAAUUAGUGAGGAUAUACAUAAUUUAAAACUGUAGAAGGCACAAUCCUCAAGACAUGAGGAUCACCCAUGUGGUAUUACGCU | 138 nM | 861 nM | – | – |
| CUUUAGCUAGGAUAUACAUGAGGAUCACCCAUGUUAGCGGUCAAUUGGGCCGCGGGUUGUAGAAGGAGCAUUAA | 32.5 nM | 53.4 nM | – | – |
| AGUACUCAAAGAGUACCCAUACGGACAUGAGGAUCACCCAUGUAGGAUAUGCUACUCAAAGAGUAGUAGAAGGACAUAUACCUC | 8.91 nM | 15.7 nM | – | – |
| AUAUGAUAGAUAGGAUAUACUGAGGUUGAAUGGGUAGAAGGAUCGAUAGGGAAGAAUACAUGAGGAUCACCCAUGUUGUGGAUU | – | – | 76.9 nM | 57.8 nM |
| UUUGGGUGGCUGGAGGAUAUUCGAGUGGUUACAUGAGGAUCACCCAUGUGUCGCGCGGUACGCGAGGAGAAGGCUGGCGGCCGUU | – | – | 79.7 nM | 37 nM |
| UUAAUUAAAGUGAGGAUAUCUAGAGCCUCGGCUCUAGAGAAGGCACAUGAGGAUCACCCAUGUCUCAAUUAAUU | 15.7 nM | 26.8 nM | – | – |
| CGUAACUACAUAGGAUAUUGAUACAUGAGGAUCACCCAUGUUAUAGGGAUUAGUAUAAUAUUAAGCAAGAAGGAUGAAGUUACG | – | – | 23.4 nM | 14.8 nM |
| AGCUGGAGAGGAUAUACGUAAGUGAAAAAAGUCUGAUAACUACAUGAGGAUCACCCAUGUAGAAGGCUCUGGCA | 19.3 nM | 33.2 nM | – | – |
| AAGUAGACGGUGAGGAUAUAGGUCGAAUGACCGAUCUAGAAGGCACAUGAGGAUCACCCAUGUGGGUAACGUCG | 17.8 nM | 20.7 nM | – | – |
| AAUAUGUUGCAGAAGGUUAUAUUUUUUUAGUACCUCAUUACAUGAGGAUCACCCAUGUAAAUGAUGAAGGAUAUGCAAUAUAUU | 19.3 nM | 16.4 nM | – | – |
| AGCGUCGGCACAGGAUAUGAGAUGCCGGCAGACAUGAGGAUCACCCAUGUAAGCGAACCAGGCAGUCAGAAGGGUGAUCGACAA | – | – | 56.3 nM | 21.7 nM |
| AACAUGUCAGGAUAUGCAACAGGAGACUGACACGCGAGUGAGCAGAAGGGACAUGAGGAUCACCCAUGUUCAAA | 19.1 nM | 17.4 nM | – | – |
| UUAUACGGUGAGGAUAUCUUCACUAAAGUGUGAAGAGAAGGCGCUACAUGAGGAUCACCCAUGUCUAUGGGCAG | 556 nM | 755 nM | – | – |
| AAGAAACAUGAGGAUCACCCAUGUCACCUCACACGAGGAUAUCUGAAUCGAUUAGAUUACGGAGAAGGCGUGAGAA | – | – | 30.2 nM | 18.3 nM |

| Sequence | apparent Kd [1] | apparent Kd [2] | apparent Kd [3] | apparent Kd [4] |
| --- | --- | --- | --- | --- |
| UCAGGUCGGGAAGGAUAUCGGCCGCGAAGAGCUCGAGAAGGUCCCGACAUGAGGAUCACCCAUGUUGAAGGGUCCUAACGUGCC | 158 nM | 93.4 nM | – | – |
| UAAUAAUAAUAAUAGCAGUUUACAUGAGGAUCACCCAUGUAUAAGGAUAUCGUCAGGAAUACUGACGAGAAGGUAUACAUCUGC | 20.3 nM | 33.6 nM | – | – |
| CUCAAACAUGAGGAUCACCCAUGUGUUGUCGUGGGAGGAUAUCCCGGUUCGGUGGCGUCGGGAGAAGGCCUAUGUC | – | – | 68 nM | 35 nM |
| GUCAGCUCGUGAGGAUAUACAACACUGCUUCGGCAGUGUAUUAAGAUCACAUGAGGAUCACCCAUGUAGAAGGCACGAGCUAAU | 15.9 nM | 267 nM | – | – |
| CAUACACAUGAGGAUCACCCAUGUGAGGAUAUGAAUACGUUGUCCGUAGGCGACGUGAUCAGAAGGCGCUUGGU | 45.4 nM | 61.8 nM | – | – |
| GUGCAAUGAGGAUAUACGUUGGUGAACAUCUGUGUGCUCCUACAUGAGGAUCACCCAUGUAGAAGGCAUGUCAC | 11.4 nM | 17.1 nM | – | – |
| GGUAAGAUGCAGAAGGUGUUAGCUAGAGCUACGACAUGAGGAUCACCCAUGUACUAGAAACAGUACAAGGAUAUGCAUCUUACU | – | – | 18.9 nM | 6.53 nM |
| GGUGGGAGGUAGACUGGACGGGCAACAUGAGGAUCACCCAUGUAGGAUAUCGUGUGUGUCAACGACGAGAAGGGCGUAGGCGGA | 20.3 nM | 17.1 nM | – | – |
| UGACGGCACACAGGAUAUAGCGCAGAAAGUACGCUAGAAGGGUGAGCACUCGUCCGGGCACAUGAGGAUCACCCAUGUCGUCGA | – | – | 204 nM | 472 nM |
| CGCAAGUCAGGAUAUUCGACAGGUAAAUCAGUGGAUCAGUAGGAGAAGGGACAUGAGGAUCACCCAUGUAUGUA | 49.7 nM | 29.6 nM | – | – |
| GAGUAGUUGAAAGGAUAUGCAUUGUUAUAGAAUGCAGAAGGUUCUAACAUGAGGAUCACCCAUGUAGGACUAUUCCUGUGUAUC | – | – | 12.1 nM | 9.82 nM |
| CCUAAGGACACAGGAUAUAGCGUGGUGGCCGGACUCCAACAGCGAGCGGCGCUAGAAGGGUGACCACAUGAGGAUCACCCAUGU | – | – | 709 nM | 370 nM |
| UAUAUGUCAGGAUAUUAGUUGUGGACGAAUUUCACUUCUGCUGAGAAGGGACAUGAGGAUCACCCAUGUUCCUC | 15.4 nM | 16 nM | – | – |
| CUCAGCUCGUCAGGAUAUACGUCACUGCUUCGGCAGUGUGGUAAGAUCACAUGAGGAUCACCCAUGUAGAAGGGACGAGCUGAA | 12.8 nM | 266 nM | – | – |
| GGUGGUUGAGGAUAUACGAACAUGUCGCCAGAUGUCAUGGUACAUGAGGAUCACCCAUGUAGAAGGUGGUUGUC | 357 nM | 576 nM | – | – |
| AUAAUUUUAUUUUUCUAUUUCAUCAGAAGGCAUUACAUGAGGAUCACCCAUGUUUUGGAUAGUAAUGAGGAUAUGAUAUGGUUA | 10.2 nM | 18.6 nM | – | – |
| AAGCUGCGCCAGAAGGGACCGACAUGAGGAUCACCCAUGUCCACAAGAGUCAGGAUAUGGCGUGGAGGCUCGUUUAAGUCCAGG | – | – | 11.1 nM | 5.19 nM |
| GUGCUCGUGUGAGGAUAUGCUGCCGGGUCGGCUGCAGAAGGUACUAUUAUACAUGAGGAUCACCCAUGUCGCUUUUCUCCGGUG | – | – | 45.6 nM | 44.9 nM |
| AAAAAGUGAGGAUAUGCACUGUCCUGUAGACACGAGCAGUUGUAGAAGGCACAUGAGGAUCACCCAUGUUUAAA | 29.2 nM | 25.9 nM | – | – |

| Sequence | apparent Kd [1] | apparent Kd [2] | apparent Kd [3] | apparent Kd [4] |
| --- | --- | --- | --- | --- |
| AUCCCGCGAGGAUAUACAUGAGGAUCACCCAUGUAGGUUCUGGAUGGGCGAAAUUUGUGUAGAAGGCGCACCAA | 33.4 nM | 26.1 nM | – | – |
| AAUAAACAUGAGGAUCACCCAUGUCCCACCAGCCAAGGAUAUGGGCCCGCCGCACAGGUACCAGAAGGUGGCUGCC | – | – | 165 nM | 55.7 nM |
| GCGUAACAUGAGGAUCACCCAUGUACUCGAGAAAUCGAGUGUAGAAGGGUGACCGGUCGUUUGGCACAGGAUAUACACGCUGUG | – | – | 31.1 nM | 14.1 nM |
| UAAAUGUGAGGAUAUUCGUUGAACUCGGAGACGAGUUUAACGGAGAAGGCACAUGAGGAUCACCCAUGUUCCUU | 20.4 nM | 211 nM | – | – |
| UUGUUCUGAGGAUAUACAUGAGGAUCACCCAUGUGUUUCAGCUAGGAGACUAGCGAAAGUAGAAGGCUGUUCUC | 16.7 nM | 17.9 nM | – | – |
| AAGAAGUUAGGAUAUGCAUGGCGGGACUUGCGUCGUGGCGUGCAGAAGGAACAUGAGGAUCACCCAUGUAAAGA | 29.1 nM | 18.3 nM | – | – |
| AUAAAUAUAGCGAUAUGAUCGAGAGAUCAUGUCGCUAAUGUUAGAAGGACAUGAGGAUCACCCAUGUAGGAUAUGGGAGUAUGA | – | – | 197 nM | 86 nM |
| ACAGGAAACACAGGAUAUGAGCGAAAUAGAGACAUGAGGAUCACCCAUGUACCGUAGAGAACCGGUCAGAAGGGUGACUCCCGU | – | – | 25.4 nM | 18.9 nM |
| CAUUAAUUCAUUAUAGUUAUUAUACAGGAUAUGUUACAUGAGGAUCACCCAUGUUAUCAUGGUAAACAGAAGGGUAUAUAAAGU | 33.5 nM | 57.5 nM | – | – |
| GCACUUUUAUUUUAACCGUUUCGAACAUGAGGAUCACCCAUGUAGGAUAUGCUAAAAGUUGUGAUGCAGAAGGACAUUAAGUGC | 7.15 nM | 7.29 nM | – | – |
| ACUAAAGAAGGAUAUACUAACGAACCUCAAACAUAGAUAAAACAUGAGGAUCACCCAUGUAGAAGGUCUAGACU | 31.7 nM | 39.6 nM | – | – |
| AUUUAACCCAGCGGUGCUGAUGCACAUGAGGAUCACCCAUGUAGAAGGCAGCUAGACACUUAAGCUGAGGAUAUACAUGUAAGA | 15.6 nM | 63.3 nM | – | – |
| CCCUCACAUGAGGAUCACCCAUGUCAGGAUAUCUAGUCAGAUAGUGUAGCACUAAUGAAGAGAAGGGACGUAUA | 18.2 nM | 23.9 nM | – | – |
| GAUAUGUUAGGAUAUCGGAAAACGGCCCACUGGCACGGAAGCGAGAAGGGACAUGAGGAUCACCCAUGUGAAAG | 48.1 nM | 31.4 nM | – | – |
| AAUUGGAUGCAGAAGGCAUGGACGACUCGUCACAUUAACAUGAGGAUCACCCAUGUAAAAUAACAUGAGGAUAUGCAUCCUAAA | – | – | 9.81 nM | 6.15 nM |
| UCGGCGCGAGGAUAUGCGGCUGGUGCUUCGGGCCCUGGCGUACAUGAGGAUCACCCAUGUAGAAGGCGCGCCGC | 11.7 nM | 14.7 nM | – | – |
| CAGCGAUAGCUGAAUGGUACAUGGGAGGAUAUGGGUUGAUACAUGAGGAUCACCCAUGUUUAAUACUAGAAGGCCCAUGUACCU | – | – | 316 nM | 11 nM |
| CCUGUGUAAGGAUAUGACAAUGGUAUCUUCGGAUACCAUUGUCAGAAGGUACAUGAGGAUCACCCAUGUAACAC | 15 nM | 30.4 nM | – | – |

Reference: the EternaBench riboswitch data
